Results collected from several papers.
Compare with care: the assays were run in different laboratories.

N=C(N)NCCC[C@H](NC(=O)[C@H](Cc1ccccc1)NC(=O)[C@H](CCC(N)=O)NC(=O)OCc1ccccc1)C(=O)c1nccs1  Tmax (female C57BL/6 mouse, plasma; intravenous, 5 mg/kg): 5 min
CCOC(=O)c1c(NC(=O)CNC(C)C)sc2c1CCCCC2  Tmax (male mouse, brain; intraperitoneal, 100 mg/kg, single dose): 30 min
C[C@H]1O[C@@H](O[C@H]2[C@@H](O)C[C@H](O[C@H]3[C@@H](O)C[C@H](O[C@H]4CC[C@@]5(C)[C@H](CC[C@@H]6[C@@H]5C[C@@H](O)[C@]5(C)[C@@H](C7=CC(=O)OC7)CC[C@]65O)C4)O[C@@H]3C)O[C@@H]2C)C[C@H](O)[C@@H]1O  efflux ratio (Caco-2; 10 µM, 2 h, pH 7.4): 8.9
O=c1c2cc(Cl)c(CO)cc2[nH]c(=S)n1Cc1cncnc1  efflux ratio (Caco-2; 10 µM, 90 min, pH 7.4): ~2
CC(C)NCC(O)COc1cccc2ccccc12 (stereo not shown)  efflux ratio (Caco-2; 10 µM, 2 h, pH 7.4): 0.7
COc1cc(C(=O)c2nc(-c3cccc4[nH]ccc34)c[nH]2)cc(OC)c1OC  Tmax (male CD-1 mouse, plasma; intraperitoneal, 15 mg/kg): 8.4 min
CC(=O)c1c(C)c2cnc(Nc3ccc(C4CCN(CCS(C)(=O)=O)CC4)cn3)nc2n(C2CCCC2)c1=O  efflux ratio (Caco-2; 10 µM): 0.96
CC(C)CC(=O)OC[C@H]1O[C@@](C#N)(c2ccc3c(N)ncnn23)[C@H](O)[C@@H]1O  NOAEL (general toxicity; beagle dog; oral, multiple doses): 100 mg/kg/day
Cc1[nH]c(C)c(S(=O)(=O)Nc2ccc(S(F)(F)(F)(F)F)cc2)c1C(=O)N1CCC(F)(F)C1  Tmax (mouse, brain; intraperitoneal, 40 mg/kg): 120 min
O=c1c2cc(Cl)c(CO)cc2[nH]c(=S)n1Cc1cccnc1  efflux ratio (Caco-2; 10 µM, 90 min, pH 7.4): ~2
